CHO parental Ca: counter-screen for OX1R antagonists: effect in parental CHO cells | parental CHO-K1, ATP-induced calcium, Fluo-8 fluorescence | inhibition, % at 5.6 µM | 0.63% of 330,000 active;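 active means inhibition above that plate's mean sample inhibition plus 3 SD, cut at about 26% in these data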;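 further: 0% = ATP-challenged DMSO wells and 100% = DMSO wells without ATP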
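Assay system: untransfected parental CHO cell line. Also added: ATP agonist challenge. Dosing: one dose, 5.6 µM nominal. Measured by: Fluo-8 fluorescence. Read-out: % inhibition. Benchmarks: ATP wells versus no-ATP DMSO wells. Repeats: no replicates.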
OX1R antag-1: blocks the human orexin 1 receptor. O43613. CHO/OX1R cells, Fluo-8 calcium fluorescence, orexin A. inhibition, % at 5 µM. 0.43% of 330,000 active;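 active means inhibition above its plate's threshold, mean inhibition of all tested compounds on the plate plus 3 SD, cut at about 37% in these data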;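 further: 0% = orexin A challenge wells and 100% = SB-334867-A antagonist wells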
TAAR1 antag: human TAAR1 antagonism; inhibition, % at 3 µM; CHO RD-HGA16 TAAR1, Fluo-8 calcium fluorescence, antagonist; 1.5% of 360,000 active; Q96RJ0; AID 624466;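 active means inhibition above a per-plate cutoff, the mean inhibition of test compounds on that plate plus 3 SD, cut at about 49% in these data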;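 further: 0% = DMSO plus EC80 beta-PEA response and 100% = DMSO alone without agonist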
Target sequence (Q96RJ0 whole entry, looked up): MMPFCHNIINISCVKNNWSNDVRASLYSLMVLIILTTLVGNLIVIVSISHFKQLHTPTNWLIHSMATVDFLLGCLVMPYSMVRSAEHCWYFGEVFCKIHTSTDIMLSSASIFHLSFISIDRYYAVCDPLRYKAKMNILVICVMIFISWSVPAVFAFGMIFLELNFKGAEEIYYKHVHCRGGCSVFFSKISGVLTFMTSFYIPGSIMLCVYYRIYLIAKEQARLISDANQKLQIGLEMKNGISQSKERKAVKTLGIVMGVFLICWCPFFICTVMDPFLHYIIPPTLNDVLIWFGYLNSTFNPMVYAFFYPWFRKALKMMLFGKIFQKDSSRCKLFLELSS
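Material: RD-HGA16 CHO cells with stable hTAAR1 and Gα16; Dosing: single nominal final test compound concentration of 3 µM; Schedule: seeding 17-24 h prior, 75-min 37 °C, 30-min RT dye loading; Detection: kinetic Fluo-8 calcium fluorescence measurement; Measure: % inhibition from peak post-agonist over basal fluorescence ratio; Benchmarks: vehicle and agonist controls.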
OX1R antag-2: antagonists of human orexin 1 receptor (OX1R). O43613. OX1R-expressing cells, FRET antagonist read-out. inhibition, % at 6.6 µM. 1.8% of 330,000 active. AID 485270; in the data active means inhibition mostly above about 38%, no sharp cut-off; inactive means mostly below about 40%;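 further: 0% = agonist challenge alone and 100% = reference antagonist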
TAAR1 agonist: human TAAR1 agonism; CHO RD-HGA16 TAAR1, Fluo-8 calcium fluorescence; vehicle wells 0%, saturating PEA agonist 100%; activation, % at 3 µM; 0.99% of 360,000 active; AID 624467;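 active means activation above the mean activation of all test compounds in the run plus 3 SD, cut at about 38% in these data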
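Assay system – CHO-derived RD-HGA16 cells with stable Gα16 and human TAAR1 · Compound dosing – one-point dosing at 3 µM (nominal) · Incubation – 17-24 h seeding, 75 min 37 °C dye, 30 min RT · Measured by – kinetic Fluo-8 calcium fluorescence · Control set – DMSO vehicle as 0%, PEA at EC100 as 100% · Repeats – single well for each compound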
The depositor's hits bear a star. Only some compounds are listed: those with a hit (about 4% of all), similar ones and a draw of the others.

What do the screens show for `C=CCN(c1ccccc1)S(=O)(=O)c1cccc(C(=O)NCC(c2ccccc2OC)N2CCCC2)c1` (stereo not drawn)?
CHO parental Ca: -26; OX1R antag-1: -38; TAAR1 antag: -37; OX1R antag-2: 29; TAAR1 agonist: 0

Results for O=C(c1ccco1)N1CCN(S(=O)(=O)c2ccc([N+](=O)[O-])cc2)CC1 ?
CHO parental Ca: -9; OX1R antag-1: -24; TAAR1 antag: 21; OX1R antag-2: 63*; TAAR1 agonist: -1

How did CCCC(C)(C)C(=O)N1CCC1(C)C(=O)Nc1cccc(OC)c1 (stereo not drawn) do in these assays?
TAAR1 antag: -33; TAAR1 agonist: 2

Results for N=c1c(C(=O)NCc2ccc(F)cc2)cc2c(=O)n3ccccc3nc2n1Cc1ccco1 ?
CHO parental Ca: -31; OX1R antag-1: -24; TAAR1 antag: 0; OX1R antag-2: 47; TAAR1 agonist: -4

What do the screens show for `CCOc1ccc(Nc2oc(-c3cccs3)nc2C#N)cc1`?
CHO parental Ca: 4; OX1R antag-1: 19; TAAR1 antag: -3; OX1R antag-2: 57*; TAAR1 agonist: 6

What do the screens show for `C/C=C/C=C/C(=O)c1cc(C)c(OC(=O)CNC(=O)OC(C)(C)C)c(C)c1O`?
TAAR1 antag: 31; TAAR1 agonist: 3

Results for N#Cc1ccccc1CSc1ccc(-c2nc3ccccc3[nH]2)cn1 ?
CHO parental Ca: 0; OX1R antag-1: 13; TAAR1 antag: 50*; OX1R antag-2: 32; TAAR1 agonist: 13

Results for NS(=O)(=O)c1ccc(NC(=S)NCc2ccc(F)cc2)cc1 ?
CHO parental Ca: 2; OX1R antag-1: -8; TAAR1 antag: 13; OX1R antag-2: -4; TAAR1 agonist: 0

What do the screens show for `CCC(Sc1nc(C)cc(=O)[nH]1)C(=O)Nc1sc2c(c1C#N)CCCC2` (stereo not drawn)?
CHO parental Ca: -18; OX1R antag-1: -2; TAAR1 antag: -32; OX1R antag-2: 37; TAAR1 agonist: 40*

What do the screens show for `CNC(=O)c1cc2c(ccc3ccccc32)o1`?
CHO parental Ca: -1; OX1R antag-1: -24; TAAR1 antag: -4; OX1R antag-2: 20; TAAR1 agonist: 2

Results for CCN(CCCNC(=O)C1CCCN(S(=O)(=O)c2cnc[nH]2)C1)c1ccccc1 (stereo not drawn) ?
CHO parental Ca: -2; OX1R antag-1: 1; TAAR1 antag: -16; OX1R antag-2: 7; TAAR1 agonist: 0

Results for Cn1c(-c2ccccc2)cc(=NNS(C)(=O)=O)c2cc(S(=O)(=O)O)ccc21 ?
TAAR1 antag: -8; TAAR1 agonist: 2

What do the screens show for `Cc1ccc(N=Nc2ccc(O)cc2)c(Br)c1`?
CHO parental Ca: 56*; OX1R antag-1: 4; TAAR1 antag: 15; OX1R antag-2: 3; TAAR1 agonist: 9

Results for O=C(N/N=C/c1ccc(O)cc1O)C(=O)N/N=C/c1ccc(O)cc1O ?
CHO parental Ca: -12; OX1R antag-1: -12; TAAR1 antag: -15; OX1R antag-2: 70*; TAAR1 agonist: 5

What do the screens show for `CCNc1nc2nc3ccc(C)cn3c(=O)c2cc1C(=O)NCC1CCCO1` (stereo not drawn)?
CHO parental Ca: -17; OX1R antag-1: -23; TAAR1 antag: -1; OX1R antag-2: 64*; TAAR1 agonist: 1

What do the screens show for `Cc1cc(N2CCN(C(=O)c3cccs3)CC2)c(F)cc1[N+](=O)[O-]`?
CHO parental Ca: 52*; OX1R antag-1: 9; TAAR1 antag: 24; OX1R antag-2: 47; TAAR1 agonist: 9

How did COc1ccc(CN(C)C(=O)C(CCSC)NS(=O)(=O)c2ccc3c(c2)OCCO3)c(OC)c1OC (stereo not drawn) do in these assays?
TAAR1 antag: 56*; TAAR1 agonist: 12

How did CNc1nc(NCc2ccc(C)cc2C)c2sccc2n1 do in these assays?
TAAR1 antag: -10; TAAR1 agonist: 22

Results for COc1ccc(CN2CCC2(C)C(=O)NCc2ccc3c(c2)OCO3)c2ccccc12 (stereo not drawn) ?
TAAR1 antag: -1; TAAR1 agonist: 1

How did O=C(Nc1ccc(N2CCOCC2)cc1)Nc1ccc2nc(-c3ccco3)c(-c3ccco3)nc2c1 do in these assays?
CHO parental Ca: 7; OX1R antag-1: -7; TAAR1 antag: 49*; OX1R antag-2: 51*; TAAR1 agonist: 9

Results for COc1ccc(S(=O)(=O)N2CCN(c3c(C)cccc3C)CC2)cc1OC ?
CHO parental Ca: 45*; OX1R antag-1: -34; TAAR1 antag: 24; OX1R antag-2: 14; TAAR1 agonist: -1

What do the screens show for `O=C1NC[C@H](c2ccccc2)OC(=O)[C@@H](Cc2ccc(F)cc2)CC/C=C/C[C@H]1CC(=O)N(CCO)Cc1ccccc1`?
CHO parental Ca: -20; OX1R antag-1: 8; TAAR1 antag: 71*; OX1R antag-2: 18; TAAR1 agonist: 30

Results for Cc1ccc(S(=O)(=O)NCCNS(=O)(=O)c2ccccc2Br)cc1 ?
CHO parental Ca: -7; OX1R antag-1: -9; TAAR1 antag: 13; OX1R antag-2: 11; TAAR1 agonist: 4

How did CC(/C=C/c1cccc([N+](=O)[O-])c1)=N/NC(=O)c1cccnc1 do in these assays?
CHO parental Ca: -15; OX1R antag-1: -15; TAAR1 antag: 1; OX1R antag-2: 44; TAAR1 agonist: 2

How did CCOCCCNC(=S)N1CCC(NC(=O)C23CC4CC(CC(C4)C2)C3)CC1 do in these assays?
CHO parental Ca: -8; OX1R antag-1: -22; TAAR1 antag: -22; OX1R antag-2: 12; TAAR1 agonist: 1

How did COc1cc(/C=N/n2nnnc2Nc2ccccc2)cc(OC)c1OC do in these assays?
CHO parental Ca: -7; OX1R antag-1: -23; OX1R antag-2: 17

How did Nc1cc(-c2ccc(Cl)cc2)nn1S(=O)(=O)c1ccccc1 do in these assays?
CHO parental Ca: 48*; OX1R antag-1: -13; TAAR1 antag: -14; OX1R antag-2: 25; TAAR1 agonist: 2

How did Cc1ccc(NC(=S)Nc2ccc(OC(F)F)c(Cl)c2)cc1F do in these assays?
CHO parental Ca: -2; OX1R antag-1: 0; TAAR1 antag: 12; OX1R antag-2: 22; TAAR1 agonist: 12

What do the screens show for `O=C(C(=O)N1CCN(C(=O)c2cc(C(F)(F)F)cc(C(F)(F)F)c2)CC1)c1cccc(C(F)(F)F)c1`?
TAAR1 antag: -14; TAAR1 agonist: -2

How did COc1cc(C(=O)Nc2ccn(C)n2)ccc1OC(F)F do in these assays?
CHO parental Ca: -8; OX1R antag-1: -5; TAAR1 antag: 0; OX1R antag-2: 6; TAAR1 agonist: 1

Results for COc1cc(/C=C2\COC/C(=C\c3cc(OC)c(OC)c(OC)c3)C2=O)cc(OC)c1OC ?
TAAR1 antag: 53*; TAAR1 agonist: 6

How did O=C(COC(=O)c1ccccc1[N+](=O)[O-])c1ccc(C2CCCCC2)cc1 do in these assays?
CHO parental Ca: 47*; OX1R antag-1: 14; TAAR1 antag: 36; OX1R antag-2: 39; TAAR1 agonist: 7

What do the screens show for `CC(C)(C)NC(=S)NNC(=O)[C@H]1C[C@@H]1c1ccccc1`?
CHO parental Ca: 7; OX1R antag-1: -11; TAAR1 antag: -3; OX1R antag-2: -3; TAAR1 agonist: 0

Bioassay records (PubChem BioAssay)
